In ChEMBL document CHEMBL1131564, “Potent and selective ligands for the dopamine transporter (DAT): structure-activity relationship studies of novel 4-[2-(diphenylmethoxy)ethyl]-1-(3-phenylpropyl)piperidine analogues” (J Med Chem, 1998):

Key:
[1] = target: Sodium-dependent dopamine transporter (Rattus norvegicus, UniProt P23977); experiment: Inhibitory activity against dopamine transporter (DAT) labeled with [3H]WIN-35428 in rat brain striatal membrane.; type: cell membranes
[2] = target: Sodium-dependent serotonin transporter (Rattus norvegicus, UniProt P31652); experiment: Inhibitory activity against serotonin transporter (SERT) labeled with [3H]-citalopram in rat brain striatal membrane.; type: cell membranes
Chain of Sodium-dependent serotonin transporter (P31652 whole entry): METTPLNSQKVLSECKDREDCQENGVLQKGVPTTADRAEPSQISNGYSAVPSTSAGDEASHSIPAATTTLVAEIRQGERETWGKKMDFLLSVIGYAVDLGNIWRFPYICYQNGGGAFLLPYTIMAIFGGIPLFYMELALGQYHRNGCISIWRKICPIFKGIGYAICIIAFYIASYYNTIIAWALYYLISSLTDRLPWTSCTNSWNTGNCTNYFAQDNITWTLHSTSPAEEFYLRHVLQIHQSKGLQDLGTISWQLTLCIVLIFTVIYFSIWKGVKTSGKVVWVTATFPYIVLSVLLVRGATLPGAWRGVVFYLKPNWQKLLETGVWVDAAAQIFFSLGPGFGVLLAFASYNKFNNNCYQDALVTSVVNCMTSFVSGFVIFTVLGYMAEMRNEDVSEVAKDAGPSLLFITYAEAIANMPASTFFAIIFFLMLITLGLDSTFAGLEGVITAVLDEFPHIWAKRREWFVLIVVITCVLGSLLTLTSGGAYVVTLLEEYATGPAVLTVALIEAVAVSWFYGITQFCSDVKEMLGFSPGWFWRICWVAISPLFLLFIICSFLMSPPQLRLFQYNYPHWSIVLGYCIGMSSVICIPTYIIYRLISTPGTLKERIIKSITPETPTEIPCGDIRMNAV

[3] = test system: Monoamine transporters; serotonin & dopamine; experiment: Ratio between the IC50 values of SERT and DAT; type: protein assay
How it was run: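 Selectivity ratio: SERT IC50 ([3H]citalopram) divided by DAT IC50 ([3H]WIN 35,428). Both IC50s come from binding in male Sprague–Dawley rat striatal membranes under identical conditions, each by nonlinear curve fitting of at least five concentrations, three independent experiments in triplicate.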

Chain of Sodium-dependent dopamine transporter (P23977 whole entry): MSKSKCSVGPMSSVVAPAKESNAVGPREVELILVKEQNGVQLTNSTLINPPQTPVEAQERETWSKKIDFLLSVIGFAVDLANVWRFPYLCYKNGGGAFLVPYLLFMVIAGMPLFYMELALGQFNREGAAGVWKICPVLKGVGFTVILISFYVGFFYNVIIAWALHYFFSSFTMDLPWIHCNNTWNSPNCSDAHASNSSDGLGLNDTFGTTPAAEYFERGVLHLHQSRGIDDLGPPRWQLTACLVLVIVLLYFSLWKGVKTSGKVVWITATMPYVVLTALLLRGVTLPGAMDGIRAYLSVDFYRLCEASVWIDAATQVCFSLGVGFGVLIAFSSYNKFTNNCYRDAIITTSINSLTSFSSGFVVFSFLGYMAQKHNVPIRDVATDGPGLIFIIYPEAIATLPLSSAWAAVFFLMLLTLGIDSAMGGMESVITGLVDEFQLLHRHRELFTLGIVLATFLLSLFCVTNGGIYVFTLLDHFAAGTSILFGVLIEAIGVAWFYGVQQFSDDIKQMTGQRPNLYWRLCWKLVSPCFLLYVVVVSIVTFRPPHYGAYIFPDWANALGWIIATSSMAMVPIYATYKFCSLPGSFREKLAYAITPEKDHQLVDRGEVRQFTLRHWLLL

Compound | IC50 [1] [nM] | IC50 [2] [nM] | Ratio [3]
Fc1ccc(CCCN2CCC(CCOC(c3ccccc3)c3ccccc3)CC2)cc1 | 6.6 | 223 | 33.8
c1ccc(C(OCCC2CCN(CCCc3cccnc3)CC2)c2ccccc2)cc1 | 29.9 | 194 | 6.5
C(=Cc1cccs1)CN1CCC(CCOC(c2ccccc2)c2ccccc2)CC1 | 9.8 | 291 | 29.6
Fc1ccc(C=CCN2CCC(CCOC(c3ccc(F)cc3)c3ccc(F)cc3)CC2)cc1 | 15.1 | 75.8 | 5
Fc1ccc(C=CCN2CCC(CCOC(c3ccccc3)c3ccccc3)CC2)cc1 | 10.8 | 205 | 19
c1ccc(CCCN2CCC(CCOC(c3ccccc3)c3cccs3)CC2)cc1 (configuration not stated) | 6 | 180 | 30
Fc1ccc(C(OCCC2CCN(CC=Cc3ccccc3)CC2)c2ccc(F)cc2)cc1 | 41.4 | 271 | 6.5
C(=Cc1ccccc1)CN1CCC(CCOC(c2ccccc2)c2ccccc2)CC1 | 10.1 | 232 | 22.9
Fc1ccc(C(OCCC2CCN(CCCc3ccccc3)CC2)c2cccs2)cc1 (configuration not stated) | 11.7 | 85.7 | 7.3
